Here are results for four molecules from ChEMBL document CHEMBL1141851, “Two bioactive pentacyclic triterpene esters from the root bark of Hibiscus syriacus” (J Nat Prod, 1999).

Broadly, the IC50 is the concentration that inhibits the measured activity by half.

The test system of assay [1] is HCT-15. The assay is described as follows: Cytotoxicity against human HCT-15 cells. The settings on record: read-out: ED50 (the source's name). Type of assay: functional.
Assay [2] concerns PC-3. The assay is described as follows: Cytotoxicity against human PC-3 cells. Type of assay: functional. The settings on record: read-out: ED50 (the source's name).
The subject of assay [3] is ACHN. Description: Cytotoxicity against human ACHN cells. Type of assay: functional. The note with it: read-out: ED50 (the source's name).
Assay [4] relates to Liver microsomes. Description: Antioxidant activity in rat liver microsomes assessed as inhibition of lipid peroxidation by TBARS assay. The assay is classed as functional, Microsome. The method, boiled down: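 Rat liver microsomal suspension ([…]) mixed with 0.2 mM ascorbic acid. Peroxidation was started by adding 100 µM FeSO4·7H2O. Thiobarbituric acid reactive products were read at 532 nm to measure inhibition of lipid peroxidation. The method was adapted with minor modification from an earlier one.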

Assay [5] has as its system MCF7. Description: Cytotoxicity against human MCF7 cells. Type of assay: functional. The note with it: read-out: ED50 (the source's name).
The subject of assay [6] is NCI-H23. Description: Cytotoxicity against human NCI-H23 cells. The assay is classed as functional. The note with it: read-out: ED50 (the source's name).
The test system of assay [7] is UO-31. The assay is described as follows: Cytotoxicity against human UO-31 cells. The assay is classed as functional. The note with it: read-out: ED50 (the source's name).
For assay [8], the system named is SW-620. Description: Cytotoxicity against human SW620 cells. The assay is classed as functional. The note with it: read-out: ED50 (the source's name).
Assay [9] concerns UACC-62. Description: Cytotoxicity against human UACC-62 cells. The assay is classed as functional. The note with it: read-out: ED50 (the source's name).
In assay [10] the test system is SF-539. The assay is described as follows: Cytotoxicity against human SF-539 cells. The note with it: read-out: ED50 (the source's name). The assay is classed as functional.

In brackets after ≈: the same amount, converted by molar mass.

In the case of `CC1(C)CC[C@]2(CO)CC[C@]3(C)C(=CC[C@@H]4[C@@]5(C)CC[C@H](O)[C@@](C)(COC(=O)/C=C/c6ccc(O)c(O)c6)[C@@H]5CC[C@]43C)[C@@H]2C1`, the EC50 came out at 0.8 µg/mL (≈ 1.29 µM) in [1]; 1.6 µg/mL (≈ 2.58 µM) in [2]; 1.2 µg/mL (≈ 1.93 µM) in assay [3]; 2.2 µg/mL (≈ 3.54 µM) in assay [5]; 2.8 µg/mL (≈ 4.51 µM) in assay [6]; 2 µg/mL (≈ 3.22 µM) in assay [7]. In addition, the EC50 came out at 1.1 µg/mL (≈ 1.77 µM) in assay [8], 3.9 µg/mL (≈ 6.28 µM) in assay [9] and 1.4 µg/mL (≈ 2.25 µM) in [10]. Also, the IC50 in [4] was determined as 2.3 µg/mL (≈ 3.7 µM).
In the case of `CC1(C)CC[C@]2(CO)CC[C@]3(C)C(=CC[C@@H]4[C@@]5(C)CC[C@H](OC(=O)/C=C/c6ccc(O)c(O)c6)[C@@](C)(CO)[C@@H]5CC[C@]43C)[C@@H]2C1`, the EC50 in assay [1] turned out to be 1.3 µg/mL (≈ 2.09 µM); in assay [2], 2.2 µg/mL (≈ 3.54 µM); in assay [3] it was 2.1 µg/mL (≈ 3.38 µM); in assay [5] it was 1.8 µg/mL (≈ 2.9 µM); in [6], 1.7 µg/mL (≈ 2.74 µM); in [7], 1.7 µg/mL (≈ 2.74 µM). Besides, the EC50 in [8] worked out at 1 µg/mL (≈ 1.61 µM); in assay [9], 2.3 µg/mL (≈ 3.7 µM); in assay [10] it was 2 µg/mL (≈ 3.22 µM). For the same molecule, the IC50 in assay [4] is 1.1 µg/mL (≈ 1.77 µM).
For `COc1cccc2c1C(=O)c1c(O)c3c(c(O)c1C2=O)C[C@@](O)(C(=O)CO)C[C@@H]3O[C@H]1C[C@H](N)[C@H](O)[C@H](C)O1` [DOXORUBICIN], the EC50 in [1] worked out at 0.6 µg/mL (≈ 1.1 µM); in assay [2], 0.4 µg/mL (≈ 0.736 µM); in assay [3] it was 0.3 µg/mL (≈ 0.552 µM); in assay [5], 0.1 µg/mL (≈ 0.184 µM); in assay [6], 0.1 µg/mL (≈ 0.184 µM); in assay [8] it was 0.1 µg/mL (≈ 0.184 µM). The EC50 in assay [9] and in assay [10] was 0.2 µg/mL (≈ 0.368 µM) each time.
Turning to VITAMIN E, in assay [4], the IC50 is 1.6 µg/mL.
